Assay results: publication PMC7953034 (Journal of Pesticide Science, 2021)
Read-outs that look alike come from different tables or passages of the source.

Assays:
DmNobo [1] = biological target: T1, DmNobo (Drosophila melanogaster, UniProt Q7JYX0); experiment: Crystal structures of DmNobo complexed with inhibitors; conditions: for # of bound molecules in the H-site: crystal structure of DmNobo complex; for Conformational change of Phe39: apo vs compound-bound; for GSH requirement for binding: crystals soaked with or without GSH; for GS-conjugation: observed in crystal structure with GSH
T1 sequence (Q7JYX0 whole entry): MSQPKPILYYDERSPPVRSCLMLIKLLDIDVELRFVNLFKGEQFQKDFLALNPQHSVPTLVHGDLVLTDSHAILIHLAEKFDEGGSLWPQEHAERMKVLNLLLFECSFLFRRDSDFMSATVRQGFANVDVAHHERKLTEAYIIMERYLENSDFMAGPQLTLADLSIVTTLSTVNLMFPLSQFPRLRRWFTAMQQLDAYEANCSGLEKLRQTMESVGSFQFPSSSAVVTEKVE
Summary of the method: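 DmNobo was expressed in E. coli BL21(DE3) from a pCold III construct and purified by GSH affinity and size-exclusion chromatography. Crystals were grown over 34% (v/v) PPG400, 80 mM Bis-Tris pH 6.4. They were soaked 2 days in 42.5% PPG400, 100 mM Bis-Tris pH 6.4 with 30 mM test compound, ±10 mM GSH, then flash-frozen. Synchrotron data were phased by molecular replacement using apo DmNobo. Contacts were defined as ≤4.0 Å.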

DmNobo [2] = biological target: T1, DmNobo; experiment: GST activity inhibition assay; type: biochemical
Summary of the method: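 Recombinant DmNobo from E. coli was used. Test compounds were serially diluted two-fold in DMSO (stock series from 2.5 mM down), then premixed with enzyme and GSH before 3,4-DNADCF was added. The final mix was 100 mM sodium phosphate pH 6.5, 25 ng·mL⁻¹ DmNobo, 1 mM GSH, 0.005% Tween 20 and 1 µM substrate. Fluorescence of the conjugate (ex 485/em 538 nm) was read every 30 s for 3 min. Relative activity was activity with/without compound; IC50 was taken from duplicate assays, with SD.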

DmNobo [3] = biological target: T1, DmNobo; conditions: crystal structure PDB ID: 6KEP; cited from earlier work

SMILES	# of bound molecules in the H-site (DmNobo [1])	Conformational change of Phe39 (DmNobo [1]; crystal structure)	GSH requirement for binding (DmNobo [1])	GS-conjugation (DmNobo [1])	IC50 (DmNobo [2]) [µM]	Different conformations of the inhibitor in subunits A and B (DmNobo [1]; crystal structure)	inhibitory activity against DmNobo (in words) (DmNobo [2]; GSH-conjugation activity, 3,4-DNADCF)	# of bound molecules in the H-site (DmNobo [3])
O=C1CS(=O)(=O)N(Cc2ccc(F)cc2)c2ccsc21 [TDP012, 1-(4-fluorobenzyl)-1H-thieno[3,2-c][1,2]thiazin-4(3H)-one 2,2-dioxide]	1	YES	GSH-dependent and YES	YES	3.1 ± 0.77			
COc1cccc(C2=NC(C)(C)NC(c3cc(Br)ccc3O)C2)c1 (stereo not drawn) [TDP011, 4-bromo-2-[4-(3-methoxyphenyl)-2,2-dimethyl-5,6-dihydro-1H-pyrimidin-6-yl]phenol]	1	YES	GSH-dependent and YES	YES	6.72 ± 1.48			
C[C@]12CC[C@@H]3c4ccc(O)cc4CC[C@H]3[C@@H]1CC[C@@H]2O [17β-Estradiol, 17β-estradiol]								1

Now from value to compound, other results behind:

# of bound molecules in the H-site (DmNobo [1])	Conformational change of Phe39 (DmNobo [1]; crystal structure)	GSH requirement for binding (DmNobo [1])	GS-conjugation (DmNobo [1])	IC50 (DmNobo [2]) [µM]	Different conformations of the inhibitor in subunits A and B (DmNobo [1]; crystal structure)	SMILES	inhibitory activity against DmNobo (in words) (DmNobo [2]; GSH-conjugation activity, 3,4-DNADCF)	# of bound molecules in the H-site (DmNobo [3])
2	YES	GSH-dependent and YES	YES	3.32 ± 0.81		Nc1ccc(N2CCc3sccc3C2)nc1 [TDP015, 6-(6,7-dihydrothieno[3,2-c]pyridin-5(4H)-yl)-3-pyridinamine]		
1			YES	> 1000		CC1(C)CC(=O)CC(=O)C1 [TDP045, 5,5-dimethyl-1,3-cyclohexanedione]	did not exhibit a strong inhibitory activity	
1	YES			8.94 ± 1.65	YES	Cc1ccc(C(C)(C)C)cc1S(=O)(=O)Nc1ccccc1C(=O)O [TDP013, 2-(5-tert-butyl-2-methyl-benzenesulfonylamino)-benzoic acid]		
